CYP2C9 activ: activators of human CYP2C9; P11712; recombinant CYP2C9, luciferin-H conversion, luminescence; hits give high values; factor 1 = untreated enzyme, 0 = blocked; activation factor at 5 µM; actives 1.4% (n = 96,000); AID 1024;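 active = activation factor of 2 or more for CYP2C9 at a 5 µM dose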;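 also: 0 = sulfaphenazole-blocked wells and 1 = vehicle-only wells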
Cav32 inh: inhibitors of human Cav3.2 T-type calcium channel | Cav3.2-expressing cells, Fluo-4 calcium fluorescence FDSS; hits give low values | actives 4% (n = 100,000) | B-score at 10 µM | O95180;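 active = single-dose well whose peak fluorescence ratio is a statistical outlier from its plate by either plate-standardised score or position-corrected B-score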
CYP2C19 inhib: inhibitors of human CYP2C19; P33261; inhibition, % at 5 µM; actives 21% (n = 96,000); CYP2C19 Supersomes, luciferin-H EGE luminescence, 30 min;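 active = CYP2C19 inhibition above a set limit at 5 µM in the primary screen, cut at about 50% in these data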;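 also: plate controls were negative control wells for no effect and 2.5 mM tranylcypromine positive control for full effect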
CYP2C9 inhib: human CYP2C9 inhibition. CYP2C9 Supersomes, luciferin-H conversion, luminescence. inhibition, % at 5 µM. actives 20% (n = 96,000). AID 777;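 active = blocking of liver enzyme CYP2C9 beyond about 50% at 5 µM, limit read from the data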
CYP2C19 act: cytochrome P450 2C19 (human) activation | recombinant CYP2C19, luciferin-H EGE luminescence; hits give high values; 0 = fully inhibited enzyme, 1 = untreated enzyme | activation factor at 5 µM | 96,000 tested, under 10 active | AID 1025;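 active = activation factor of at least 2 at 5 µM in the primary screen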;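 also: 0 = wells with 2.5 mM tranylcypromine and 1 = vehicle-only wells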
HIV Rev-RRE inh: disrupts HIV-1 Rev binding to RRE RNA; Rev peptide-RRE RNA binding, FRET; inhibition, % at 8 µM; actives 0.79% (n = 97,000); AID 704;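 active = inhibition above the screen-wide mean plus 3 SD, cut at about 35% in these data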;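 also: 0% = median DMSO wells and 100% = median Neomycin B control wells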
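Test system: labelled RRE RNA duplex and labelled Rev peptide. Times: 5 min compound–RNA preincubation, then 15 min with peptide, 25 °C. Doses: single-dose 8 µM. Measured by: FRET, excitation 480 nm, emission 540 nm donor and 671 nm acceptor. Measure: % inhibition of FRET ratio versus controls.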
Numbers without * were called inactive; . = not tested or not shown; [ ] = remark or other dose. Most compounds without a hit are left out; they make up all but 27% or so of the library.

SMILES	CYP2C9 activ	Cav32 inh	CYP2C19 inhib	CYP2C9 inhib	CYP2C19 act	HIV Rev-RRE inh
O=C1CC(c2ccc(S(=O)(=O)NCc3ccncc3)cc2)CN1 (configuration not stated)	0.5	0.36	85*	54*	0.1	5
COCn1c(-c2ccccc2)nc2ccccc21	0.8	0.24	27	18	0.7	4
Cc1ccc(-n2c(=O)[nH]cc(C(=O)Nc3ccc4c(c3)OCO4)c2=O)cc1C	1.4	0.00083	-16	-38	1.2	.
COC(=O)c1cccc(NS(=O)(=O)c2ccc(NC(C)=O)cc2)c1C	1.4	0.49	38	-36	0.6	8
O=C(CCN1CCCCCC1)Nc1cccc(Cl)c1	1.1	1.2	6	-9	0.9	-1
Cc1oc2c(c(=O)c1C)C(=O)CC(c1ccccc1)C2 (configuration not stated)	1.2	0.31	22	-15	0.8	.
O=C(CCc1ccccc1)N1CCN(c2ccc(Cl)cc2)CC1	0.6	-5*	50*	44	0.5	6
O=C(CN(c1ccc(Cl)cc1)S(=O)(=O)c1ccccc1)N1CCN(c2ccccc2)CC1	0.1	-8.1*	97*	92*	0	8
COc1ccc(C2C(C(C)=O)=C(C)N=c3s/c(=C\c4cc(C)n(C)c4C)c(=O)n32)c(OC)c1 (configuration not stated)	0.6	-5*	32	42	0.7	128*[fluorescence artefact?]
COc1ccc(CN(C(=O)c2nsc(Cl)c2Cl)C(C(=O)NC2CCCCC2)c2ccc(OC)cc2)cc1 (configuration not stated)	0.4	-3.3	51*	58*	0.5	2
N#CC(c1ccc(F)cc1)c1ccc(C(=O)c2ccc(F)cc2)cc1 (configuration not stated)	0.2	-1.8	46	77*	0.5	11
COc1ccc(-c2nnc(SCc3ncc(-c4ccccc4)o3)o2)cc1	0.7	-2.4	87*	28	0.1	11
CCOCCn1c(C(C)O)nc2ccccc21 (configuration not stated)	.	0.12	.	.	.	8
Cc1ccc2nc(SCCC(=O)O)cc(C)c2c1	0.9	1.7	1	9	1	8
COc1ccc(C(=O)Oc2cccnc2)cc1OC	0.9	0.38	2	13	1	8
COc1ccc(OC)c(-c2csc(N(Cc3ccco3)C(=O)c3cccs3)n2)c1	0.2	-3.4	78*	85*	0.2	13
Cc1ccc(SCC(=O)O/N=C(\N)c2ccc([N+](=O)[O-])cc2)cc1	1	0.094	7	-2	0.9	3
CC1(C)[C@@H](O)CC[C@]2(C)C3C(O)C=C4[C@H]5C[C@@](C)(CO)CC[C@]5(C)CC[C@]4(C)[C@]3(C)CC[C@@H]12 (some centres not stated)	.	-0.11	.	.	.	.
Cc1ccc(C(C(=O)NC(C)(C)C)N(Cc2cccs2)C(=O)c2csnn2)cc1 (configuration not stated)	.	.	.	.	.	6
Clc1ccc(Cc2ccccc2)nn1	0.9	1.1	14	8	0.9	2
COc1cccc2c1C(=O)c1ccc3ccccc3c1C2=O	1.1	.	4	-10	1	5
Cc1cc(C)c(C#N)c(SCC(=O)Nc2nnc(-c3ccccc3)s2)n1	0.8	-0.021	10	18	0.9	-3
O=C(CSc1ncc(C(F)(F)F)cc1Cl)N1CCN(S(=O)(=O)c2ccc(Cl)cc2)CC1	1.6	.	79*	-57	0.2	6
COC(=O)COc1cccc(NC(=O)c2cccs2)c1	0.7	-0.036	32	28	0.7	3
C#CCOCCOCCOCCNc1nc(N2CCN(C(=O)Cn3cc(CC(C)O)nn3)CC2)nc(N2CCN(C(=O)[C@H](C)n3cc(CCCN=C(N)N)nn3)CC2)n1 (some centres not stated)	.	0.58	.	.	.	.
SMILES	CYP2C9 activ	Cav32 inh	CYP2C19 inhib	CYP2C9 inhib	CYP2C19 act	HIV Rev-RRE inh
Cc1ccc(C2CC(c3ccc(F)cc3)Nc3nc(N)nn32)cc1 (configuration not stated)	1.2	-0.047	28	-16	0.7	.
COC(=O)c1ccc(NS(=O)(=O)c2ccc(SC)cc2)cc1	0.9	-0.047	-14	7	1.1	0
Cc1occc1C(=O)NCCc1cccc(Cl)c1	0.4	0.96	92*	64*	0.1	2
COc1ccc([C@@H]2Sc3ccccc3N(CCN(C)C)C(=O)[C@@H]2OC(C)=O)cc1	.	-1.1	.	.	.	.
Cc1cc(NC(=O)COC(=O)CSCc2ccc(Cl)c(Cl)c2)no1	0.6	-0.53	27	40	0.7	15
CC1(C)CC(=O)CC(C)(C)N1OC(=O)c1ccncc1	0.5	0.4	67*	52*	0.3	11
O=C(NCCN1CCCC1)c1cc(-c2ccncc2)nc2ccc(S(=O)(=O)N3CCOCC3)cc12	0.7	0.18	40	32	0.6	.
CCN(CC)c1ccc2cc(-c3nnc(-c4ccc(Br)cc4)o3)c(=O)oc2c1	.	.	.	.	.	140*[fluorescence artefact?]
COC(=O)c1ccc(NC(=S)NC(=O)c2cc(-c3ccccc3)nc3ccccc23)cc1	0.8	-1.6	15	20	0.8	6
CCOc1ccc2nc(NC(=O)c3ccoc3C)sc2c1	0.2	-0.57	100*	85*	0	6
CCOc1ccc(C(=O)CSc2nnc(N)s2)cc1	0.7	0.62	58*	34	0.4	8
Cc1ccc(N2C(=O)[C@@H]3C(c4ccc(F)cc4)=NO[C@@H]3C2=O)cc1	1.1	-0.56	13	-7	0.9	9
O=C(CS(=O)(=O)c1ccccc1)c1ccc2c(c1)OCCO2	1.8	0.58	70*	-84	0.3	8
Nc1nc2ccc(C(=O)NC3CCCCC3)cc2s1	1.3	0.62	-2	-26	1	4
COc1ccccc1-c1nc(-c2ccc(C)nc2OC)no1	1	-1.3	62*	4	0.4	16
CCOC(=O)c1c(C)nc(-c2ccccc2)nc1NC(C)=O	0.7	0.15	26	31	0.7	5
CCOC(=O)N1CCN(Cc2cc(=O)oc3ccc(Cl)cc23)CC1	0.4	0.83	73*	56*	0.3	2
CCOc1cc2c3c(c1)C1(C(=O)N3C(C)(C)C=C2C)C(C#N)=C(N)Oc2cc(O)ccc21 (configuration not stated)	0.4	-5.6*	35	56*	0.7	8
COc1cccc(OC)c1C(=O)N1CCN(Cc2ccc3c(c2)OCO3)CC1	0.4	0.0037	57*	61*	0.4	2
COC(=O)Nc1sc2c(c1C(=O)NC1CC1)CCCCCC2	0.8	-0.091	32	21	0.7	3
CC(=O)c1c(C)cc(C)c(CSc2nc(C)cc(=O)[nH]2)c1C	0.7	-3.4	-1	26	1	.
Cc1ccc(NS(=O)(=O)c2ccc(NC(=O)c3ccc(-c4ccccc4)cc3)cc2)c(C)c1	.	-0.33	.	.	.	17
O=C(CCC(=O)c1cccs1)c1cccs1	.	-0.022	.	.	.	11
O=C1C=C(NCC2CCCO2)CC(c2ccccc2)C1 (configuration not stated)	1	0.58	73*	-3	0.3	4

Bioassay records: PubChem BioAssay, several laboratories
